{
  "source": "ChEMBL document CHEMBL5247575",
  "about": "(J Med Chem, 2018)",
  "data": [
    {"test_system": "Escherichia coli", "assay": "Synergistic antibacterial activity against Escherichia coli DH10B transfected with pBC SK (-) KPC-3 assessed as meropenem MIC at 4 ug/ml by broth microdilution method", "format": "functional", "conditions": "dose 4 µg/ml", "units": {"MIC": "µg/mL"}, "values": [
      {"smiles": "O=C(NNC(=O)[C@@H]1CC[C@@H]2CN1C(=O)N2OS(=O)(=O)O)[C@@H]1CCCNC1", "note": "[ZIDEBACTAM]", "MIC": "≤ 0.12"}
    ]},
    {"test_system": "Acinetobacter baumannii", "assay": "Synergistic antibacterial activity against Acinetobacter baumannii PR381 producing OXA-24/40 assessed as meropenem MIC at 4 ug/ml by broth microdilution method", "format": "functional", "conditions": "dose 4 µg/ml", "units": {"MIC": "µg/mL"}, "values": [
      {"smiles": "O=C(NNC(=O)[C@@H]1CC[C@@H]2CN1C(=O)N2OS(=O)(=O)O)[C@@H]1CCCNC1", "note": "[ZIDEBACTAM]", "MIC": "> 16"}
    ]},
    {"biological_target": "not listed separately", "assay": "Inhibition of bacteria ADC-7 assessed as apparent inhibition constant using nitrocefin as substrate", "conditions": "not given", "units": {"Ki": "nM"}, "values": [
      {"smiles": "O=C(NNC(=O)[C@@H]1CC[C@@H]2CN1C(=O)N2OS(=O)(=O)O)[C@@H]1CCCNC1", "note": "[ZIDEBACTAM]", "Ki": 2300}
    ]},
    {"test_system": "Klebsiella pneumoniae", "assay": "Synergistic antibacterial activity against Klebsiella pneumoniae 901/1860 producing KPC-3 assessed as meropenem MIC at 8 ug/ml by broth microdilution method", "format": "functional", "conditions": "dose 8 µg/ml", "units": {"MIC": "µg/mL"}, "values": [
      {"smiles": "O=C(NNC(=O)[C@@H]1CC[C@@H]2CN1C(=O)N2OS(=O)(=O)O)[C@@H]1CCCNC1", "note": "[ZIDEBACTAM]", "MIC": "≤ 0.12"}
    ]},
    {"test_system": "Escherichia coli", "assay": "Synergistic antibacterial activity against Escherichia coli DH10B transfected with pBR322-catI-KPC-2 assessed as cefepime MIC at 4 ug/ml by broth microdilution method", "format": "functional", "conditions": "dose 4 µg/ml", "summary_of_the_method": "(§1)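 Broth microdilution per CLSI guidelines, using custom frozen panels. […] Each partner drug was also tested alone. MICs were run in triplicate and the modal value is reported.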", "units": {"MIC": "µg/mL"}, "values": [
      {"smiles": "O=C(NNC(=O)[C@@H]1CC[C@@H]2CN1C(=O)N2OS(=O)(=O)O)[C@@H]1CCCNC1", "note": "[ZIDEBACTAM]", "MIC": "≤ 0.12"}
    ]},
    {"test_system": "Acinetobacter baumannii", "assay": "Synergistic antibacterial activity against ADC deleted Acinetobacter baumannii assessed as cefepime MIC at 8 ug/ml by broth microdilution method", "format": "functional", "conditions": "dose 8 µg/ml", "units": {"MIC": "µg/mL"}, "values": [
      {"smiles": "O=C(NNC(=O)[C@@H]1CC[C@@H]2CN1C(=O)N2OS(=O)(=O)O)[C@@H]1CCCNC1", "note": "[ZIDEBACTAM]", "MIC": 0.5}
    ]},
    {"test_system": "Klebsiella pneumoniae", "assay": "Synergistic antibacterial activity against Klebsiella pneumoniae 1315/2198 producing KPC-3 assessed as meropenem MIC at 4 ug/ml by broth microdilution method", "format": "functional", "conditions": "dose 4 µg/ml", "summary_of_the_method": "as §1", "units": {"MIC": "µg/mL"}, "values": [
      {"smiles": "O=C(NNC(=O)[C@@H]1CC[C@@H]2CN1C(=O)N2OS(=O)(=O)O)[C@@H]1CCCNC1", "note": "[ZIDEBACTAM]", "MIC": "≤ 0.12"}
    ]},
    {"test_system": "Bacteria", "assay": "Inhibition of bacteria ADC-7 assessed as second order rate constant K2/K using nitrocefin as substrate", "conditions": "not given", "values": [
      {"smiles": "O=C(NNC(=O)[C@@H]1CC[C@@H]2CN1C(=O)N2OS(=O)(=O)O)[C@@H]1CCCNC1", "note": "[ZIDEBACTAM]", "K": "3.5 10^4/M/s"}
    ]},
    {"test_system": "Klebsiella pneumoniae", "assay": "Synergistic antibacterial activity against Klebsiella pneumoniae CAV 1636 producing OXA-181 assessed as meropenem MIC at 8 ug/ml by broth microdilution method", "format": "functional", "conditions": "dose 8 µg/ml", "units": {"MIC": "µg/mL"}, "values": [
      {"smiles": "O=C(NNC(=O)[C@@H]1CC[C@@H]2CN1C(=O)N2OS(=O)(=O)O)[C@@H]1CCCNC1", "note": "[ZIDEBACTAM]", "MIC": "≤ 0.12"}
    ]},
    {"test_system": "Acinetobacter baumannii", "assay": "Synergistic antibacterial activity against Acinetobacter baumannii PR363 producing OXA-23 assessed as cefepime MIC at 4 ug/ml by broth microdilution method", "format": "functional", "conditions": "dose 4 µg/ml", "units": {"MIC": "µg/mL"}, "values": [
      {"smiles": "O=C(NNC(=O)[C@@H]1CC[C@@H]2CN1C(=O)N2OS(=O)(=O)O)[C@@H]1CCCNC1", "note": "[ZIDEBACTAM]", "MIC": 8}
    ]},
    {"test_system": "Klebsiella pneumoniae", "assay": "Synergistic antibacterial activity against Klebsiella pneumoniae 660/1568 producing KPC-3 assessed as meropenem MIC at 4 ug/ml by broth microdilution method", "format": "functional", "conditions": "dose 4 µg/ml", "summary_of_the_method": "as §1", "units": {"MIC": "µg/mL"}, "values": [
      {"smiles": "O=C(NNC(=O)[C@@H]1CC[C@@H]2CN1C(=O)N2OS(=O)(=O)O)[C@@H]1CCCNC1", "note": "[ZIDEBACTAM]", "MIC": "≤ 0.12"}
    ]},
    {"test_system": "Klebsiella pneumoniae", "assay": "Synergistic antibacterial activity against Klebsiella pneumoniae CAV 1543 producing OXA-48 assessed as cefepime MIC at 8 ug/ml by broth microdilution method", "format": "functional", "conditions": "dose 8 µg/ml", "units": {"MIC": "µg/mL"}, "values": [
      {"smiles": "O=C(NNC(=O)[C@@H]1CC[C@@H]2CN1C(=O)N2OS(=O)(=O)O)[C@@H]1CCCNC1", "note": "[ZIDEBACTAM]", "MIC": "≤ 0.12"}
    ]},
    {"test_system": "Acinetobacter baumannii", "assay": "Synergistic antibacterial activity against Acinetobacter baumannii PR420 producing OXA-23/24/40 assessed as cefepime MIC at 8 ug/ml by broth microdilution method", "format": "functional", "conditions": "dose 8 µg/ml", "units": {"MIC": "µg/mL"}, "values": [
      {"smiles": "O=C(NNC(=O)[C@@H]1CC[C@@H]2CN1C(=O)N2OS(=O)(=O)O)[C@@H]1CCCNC1", "note": "[ZIDEBACTAM]", "MIC": "> 16"}
    ]},
    {"test_system": "Acinetobacter baumannii", "assay": "Synergistic antibacterial activity against ADC deleted Acinetobacter baumannii assessed as meropenem MIC at 4 ug/ml by broth microdilution method", "format": "functional", "conditions": "dose 4 µg/ml", "units": {"MIC": "µg/mL"}, "values": [
      {"smiles": "O=C(NNC(=O)[C@@H]1CC[C@@H]2CN1C(=O)N2OS(=O)(=O)O)[C@@H]1CCCNC1", "note": "[ZIDEBACTAM]", "MIC": "≤ 0.12"}
    ]},
    {"test_system": "Klebsiella pneumoniae", "assay": "Synergistic antibacterial activity against Klebsiella pneumoniae 977/1916 producing KPC-3 assessed as cefepime MIC at 4 ug/ml by broth microdilution method", "format": "functional", "conditions": "dose 4 µg/ml", "units": {"MIC": "µg/mL"}, "values": [
      {"smiles": "O=C(NNC(=O)[C@@H]1CC[C@@H]2CN1C(=O)N2OS(=O)(=O)O)[C@@H]1CCCNC1", "note": "[ZIDEBACTAM]", "MIC": "≤ 0.12"}
    ]},
    {"test_system": "Acinetobacter baumannii", "assay": "Synergistic antibacterial activity against Acinetobacter baumannii PR440 producing OXA-23/24/40 assessed as meropenem MIC at 8 ug/ml by broth microdilution method", "format": "functional", "conditions": "dose 8 µg/ml", "units": {"MIC": "µg/mL"}, "values": [
      {"smiles": "O=C(NNC(=O)[C@@H]1CC[C@@H]2CN1C(=O)N2OS(=O)(=O)O)[C@@H]1CCCNC1", "note": "[ZIDEBACTAM]", "MIC": "> 16"}
    ]},
    {"test_system": "Acinetobacter baumannii", "assay": "Synergistic antibacterial activity against ADC deleted Acinetobacter baumannii transfected with pWH1266 OXA-23 assessed as meropenem MIC at 8 ug/ml by broth microdilution method", "format": "functional", "conditions": "dose 8 µg/ml", "summary_of_the_method": "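Broth microdilution per CLSI guidelines in frozen panels. Test compound held at fixed 8 mg/L while the partner β-lactam concentration was increased. Run in triplicate; modal MIC reported.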", "units": {"MIC": "µg/mL"}, "values": [
      {"smiles": "O=C(NNC(=O)[C@@H]1CC[C@@H]2CN1C(=O)N2OS(=O)(=O)O)[C@@H]1CCCNC1", "note": "[ZIDEBACTAM]", "MIC": "> 16"}
    ]}
  ]
}
